pIC50: −log10 of the molar value.
Legend:
[1] = species on record: Rattus norvegicus; test: Potency index, ratio of perampanel ED50 to compound ED50 for inhibition of pentylenetetrazole-induced clonic convulsions in Sprague-Dawley rat; type: functional
[2] = tested on: Brain; test: Drug uptake in Sprague-Dawley rat brain at 3 mg/kg, po; type: ADME, organism-based; conditions: in vivo
Summary of the method: (§1)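 Rats dosed orally 1–30 mg/kg 30 min before iv bolus of non-radiolabelled tracer; brain taken 40 min after tracer; tracer in hippocampus (total binding) and cerebellum (null region) quantified by LC-MS/MS; occupancy by ratio method; brain exposure measured; n = 4 per group, mean ± SEM.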

[3] = target: T1, Glutamate receptor 1 (Homo sapiens, UniProt P42261); test: (§2) Antagonist activity at human iGluA1 receptor flop isoform expressed in CHO-S cells coexpressing TARP gamma-2 assessed as inhibition of glutamate-induced increase in intracellular calcium levels after 2 mins followed by cyclothiazide/glutamate addition by fluo-4 AM dye based fluorescence imaging plate reader method; type: cell-based
[4] = tested on: Rattus norvegicus; test: Receptor occupancy at TARP gamma-8 containing AMPA receptor in Sprague-Dawley rat at 30 mg/kg, po administered 30 mins prior to addition of 6-[2-Ethoxyethyl-[4-(2-pyridyl)thiazol-2-yl]amino]-3H-1,3-benzothiazol-2-one measured after 40 mins by […]; type: functional
[5] = tested on: Plasma; test: Plasma concentration in Sprague-Dawley rat at 10 mg/kg, po; type: ADME, organism-based; conditions: in vivo
[6] = tested on: Rattus norvegicus; test: Anticonvulsant activity in po dosed Sprague-Dawley rat assessed as inhibition of pentylenetetrazole-induced clonic convulsions at 3 mg/kg administered 30 mins prior to PTZ dosing measured over 30 mins; type: functional
[7] = tested on: Plasma; test: Plasma concentration in Sprague-Dawley rat at 3 mg/kg, po; type: ADME, organism-based; conditions: in vivo
[8] = tested on: Rattus norvegicus; test: Receptor occupancy at TARP gamma-8 containing AMPA receptor in Sprague-Dawley rat at 1 mg/kg, po administered 30 mins prior to addition of 6-[2-Ethoxyethyl-[4-(2-pyridyl)thiazol-2-yl]amino]-3H-1,3-benzothiazol-2-one measured after 40 mins by […]; type: functional
[9] = tested on: Rattus norvegicus; test: Anticonvulsant activity in po dosed Sprague-Dawley rat assessed as inhibition of pentylenetetrazole-induced clonic convulsions at 10 mg/kg administered 30 mins prior to PTZ dosing measured over 30 mins; type: functional
[10] = tested on: Plasma; test: Plasma concentration in Sprague-Dawley rat at 30 mg/kg, po; type: ADME, organism-based; conditions: in vivo
[11] = target: T1, Glutamate receptor 1; test: Antagonist activity at human iGluA1 receptor flip isoform expressed in CHO-S cells assessed as inhibition of glutamate-induced increase in intracellular calcium levels after 2 mins followed by cyclothiazide/glutamate addition by fluo-4 NW dye based fluorescence imaging plate reader method; type: cell-based
[12] = Clearance in rat at 1 mg/kg, iv; type: ADME, organism-based; conditions: in vivo
Summary of the method: (§3)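 Rats dosed 1 mg/kg iv or 3 mg/kg po; plasma concentration–time profiles give AUC, CL, Vdss, Cmax, Tmax and absolute oral bioavailability; mean and SEM, n = 3.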

[13] = tested on: Brain; test: Drug uptake in Sprague-Dawley rat brain at 30 mg/kg, po; type: ADME, organism-based; conditions: in vivo; summary of the method: as §1
[14] = Cmax in rat at 3 mg/kg, po; type: ADME, organism-based; set-up: dose 3 mg/kg, route oral; conditions: in vivo; summary of the method: as §3
[15] = Tmax in rat at 3 mg/kg, po; type: ADME, organism-based; conditions: in vivo; summary of the method: as §3
[16] = Oral bioavailability in rat at 3 mg/kg; type: ADME, organism-based; conditions: in vivo; summary of the method: as §3
[17] = target: T1, Glutamate receptor 1; test: as §2, with “gamma-8 and human EAAT3” for “gamma-2”; type: cell-based
Summary of the method: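 Transiently transfected CHO-S cells (human GluA1Q flop with TARP γ-8 and human EAAT3, DNA ratio 2:3), frozen, thawed, plated overnight at 37 °C; Fluo-4 AM loading 2 h at 22 °C. Compound added, then 2 min later glutamate (5 μM final); cyclothiazide (20 μM) plus glutamate (45 μM) 2 min after. FLIPR Ca2+ read; inhibition relative to 167 μM nonselective antagonist and buffer baseline; four-parameter logistic IC50; mean ± SEM, n ≥ 2.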

[18] = tested on: Plasma; test: Plasma concentration in Sprague-Dawley rat at 100 mg/kg, po; type: ADME, organism-based; conditions: in vivo
Summary of the method: (§4)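 Rats given compound orally (10 or 100 mg/kg), scored on inverted screen for motor impairment; plasma exposure measured; ≥4 rats/group, mean ± SEM; TD50 used with PTZ ED50 for protective index.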

[19] = tested on: Rattus norvegicus; test: Protective index, ratio of TD50 for motor impairment to ED50 for inhibition of pentylenetetrazole-induced clonic convulsions in po dosed Sprague-Dawley rat
Summary of the method: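 PI = inverted screen TD50 divided by PTZ ED50. For the ED50, rats were dosed orally 30 min before PTZ (35 mg/kg, sc), with n = 10 per group. Read-out was % block of clonic convulsions; ED50 given with 95% confidence limits.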

[20] = AUC in rat at 3 mg/kg, po; type: ADME, organism-based; conditions: in vivo; summary of the method: as §3
[21] = Toxicity in po dosed Sprague-Dawley rat assessed as motor impairment by inverted screen test; type: organism-based; conditions: in vivo; summary of the method: as §4
[22] = tested on: Rattus norvegicus; test: Anticonvulsant activity in po dosed Sprague-Dawley rat assessed as inhibition of pentylenetetrazole-induced clonic convulsions administered 30 mins prior to PTZ dosing measured over 30 mins; type: functional
[23] = tested on: Brain; test: Drug uptake in Sprague-Dawley rat brain at 1 mg/kg, po; type: ADME, organism-based; conditions: in vivo; summary of the method: as §1
[24] = tested on: Rattus norvegicus; test: Receptor occupancy at TARP gamma-8 containing AMPA receptor in Sprague-Dawley rat at 3 mg/kg, po administered 30 mins prior to addition of 6-[2-Ethoxyethyl-[4-(2-pyridyl)thiazol-2-yl]amino]-3H-1,3-benzothiazol-2-one measured after 40 mins by […]; type: functional
[25] = tested on: Rattus norvegicus; test: Receptor occupancy at TARP gamma-8 containing AMPA receptor in Sprague-Dawley rat at 10 mg/kg, po administered 30 mins prior to addition of 6-[2-Ethoxyethyl-[4-(2-pyridyl)thiazol-2-yl]amino]-3H-1,3-benzothiazol-2-one measured after 40 mins by […]; type: functional
[26] = tested on: Rattus norvegicus; test: Anticonvulsant activity in po dosed Sprague-Dawley rat assessed as inhibition of pentylenetetrazole-induced clonic convulsions at 1 mg/kg administered 30 mins prior to PTZ dosing measured over 30 mins; type: functional
[27] = Clearance in rat; type: ADME, organism-based; conditions: in vivo
[28] = Volume of distribution at steady state in rat at 1 mg/kg, iv; type: ADME, organism-based; conditions: in vivo, read-out: Vdss; summary of the method: as §3
[29] = tested on: Brain; test: Drug uptake in Sprague-Dawley rat brain at 10 mg/kg, po; type: ADME, organism-based; conditions: in vivo; summary of the method: as §1
[30] = target: T2, Cytochrome P450 1A2 (Homo sapiens, UniProt P05177); test: Inhibition of human CYP1A2; type: ADME
T2 sequence (P05177 whole entry): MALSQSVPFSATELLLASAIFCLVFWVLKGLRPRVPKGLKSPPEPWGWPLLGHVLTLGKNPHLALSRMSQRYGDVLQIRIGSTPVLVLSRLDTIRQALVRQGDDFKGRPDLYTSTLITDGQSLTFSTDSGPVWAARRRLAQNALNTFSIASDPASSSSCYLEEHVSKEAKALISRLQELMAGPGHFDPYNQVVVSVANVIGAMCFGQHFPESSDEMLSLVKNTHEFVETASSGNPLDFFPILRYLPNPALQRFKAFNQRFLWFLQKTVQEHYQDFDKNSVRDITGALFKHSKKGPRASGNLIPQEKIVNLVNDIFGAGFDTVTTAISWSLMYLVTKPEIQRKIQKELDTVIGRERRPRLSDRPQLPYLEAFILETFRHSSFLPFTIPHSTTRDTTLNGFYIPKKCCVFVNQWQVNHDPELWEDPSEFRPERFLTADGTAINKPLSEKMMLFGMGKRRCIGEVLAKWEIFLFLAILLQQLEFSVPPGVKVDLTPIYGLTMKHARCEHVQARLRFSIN

[31] = tested on: Rattus norvegicus; test: Toxicity in Sprague-Dawley rat assessed as motor impairment up to 100 mg/kg, po by inverted screen test; type: organism-based; conditions: in vivo; summary of the method: as §4
[32] = tested on: Plasma; test: Plasma concentration in Sprague-Dawley rat at 1 mg/kg, po; type: ADME, organism-based; conditions: in vivo
[33] = AUC in rat at 1 mg/kg, iv; type: ADME, organism-based; conditions: in vivo; summary of the method: as §3

T1 sequence (P42261 whole entry, canonical isoform): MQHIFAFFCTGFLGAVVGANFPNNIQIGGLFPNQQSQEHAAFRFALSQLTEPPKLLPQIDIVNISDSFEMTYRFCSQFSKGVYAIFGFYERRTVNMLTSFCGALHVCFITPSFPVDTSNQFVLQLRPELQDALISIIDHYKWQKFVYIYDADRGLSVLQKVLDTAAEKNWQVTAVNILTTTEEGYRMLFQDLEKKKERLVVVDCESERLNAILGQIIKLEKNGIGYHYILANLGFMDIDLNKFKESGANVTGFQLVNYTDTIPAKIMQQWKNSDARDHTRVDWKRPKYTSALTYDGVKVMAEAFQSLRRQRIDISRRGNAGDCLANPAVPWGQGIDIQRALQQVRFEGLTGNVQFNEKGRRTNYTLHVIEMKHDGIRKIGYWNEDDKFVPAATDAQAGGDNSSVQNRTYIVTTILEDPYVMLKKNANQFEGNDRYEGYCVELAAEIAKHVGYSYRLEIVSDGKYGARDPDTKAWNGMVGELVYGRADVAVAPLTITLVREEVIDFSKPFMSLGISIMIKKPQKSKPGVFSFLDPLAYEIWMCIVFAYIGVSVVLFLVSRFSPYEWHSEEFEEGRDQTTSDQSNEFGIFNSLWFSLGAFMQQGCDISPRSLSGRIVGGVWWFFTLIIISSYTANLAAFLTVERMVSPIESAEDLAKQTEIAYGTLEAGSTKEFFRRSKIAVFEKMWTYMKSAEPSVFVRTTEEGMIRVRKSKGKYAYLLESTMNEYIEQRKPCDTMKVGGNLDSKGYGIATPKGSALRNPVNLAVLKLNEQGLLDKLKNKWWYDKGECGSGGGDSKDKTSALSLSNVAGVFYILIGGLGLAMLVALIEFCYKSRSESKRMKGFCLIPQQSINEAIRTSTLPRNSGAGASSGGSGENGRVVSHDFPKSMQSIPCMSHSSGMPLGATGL

Drug uptake [2]: 477 ng/g
pIC50 [3]: 4.16
Cp [5]: 3360 ng/mL
Cp [7]: 1269 ng/mL
Cp [10]: 1780 ng/mL
pIC50 [11]: 4.08
clearance [12]: 11.4 mL/min/kg
Drug uptake [13]: 2400 ng/g
Cmax [14]: 628 ng/mL
Tmax [15]: 1.3 h
bioavailability [16]: 97%
pIC50 [17]: 7.19
Cp [18]: 8342 ng/mL
AUC [20]: 4220 ng·h/mL
Drug uptake [23]: 133 ng/g
clearance [27]: 11.4 mL/min/kg
Vd [28]: 1.28 L/kg
Drug uptake [29]: 1526 ng/g
pIC50 [30]: < 5.00
Cp [32]: 377 ng/mL
AUC [33]: 1470 ng·h/mL
Compound: C[C@@H](c1ccc2[nH]c(=O)sc2c1)c1ccn(-c2ccc(OCCO)cn2)n1
Ratio ED50 [1]: 10
Occ [4]: 96%
inhibition in vivo at 3 mg/kg [6]: 80%
Occ [8]: 45%
inhibition in vivo at 10 mg/kg [9]: 100%
Ratio TD50/ED50 [19]: >58
TD50 [21]: 3.8 mg/kg
ED50 [22]: 1.7 mg/kg
inhibition [22]: Dose-dependent effect
Occ [24]: 69%
Occ [25]: 68%
inhibition in vivo at 1 mg/kg [26]: 40%
Activity [31]: Non-toxic

Reference: ChEMBL document CHEMBL3822422, “Discovery of the First α-Amino-3-hydroxy-5-methyl-4-isoxazolepropionic Acid (AMPA) Receptor Antagonist Dependent upon Transmembrane AMPA Receptor Regulatory Protein (TARP) γ-8” (J Med Chem, 2016)
